Data set [1] relates to RNA containing a single 2 × 2 CU/UC internal loop, r(5′-GACAGCCUGCUGUC-3′). The data set can be described thus: NMR spectroscopy. It counts as binding. The settings on record: for shifts of RNA H6 and H8 proton resonances in 1D NMR: RNA with one 2×2 CU/UC internal loop; for binding to the RNA by waterLOGSY spectra: positive phase signals in the presence of RNA, 20:1 compound:RNA. A digest of the protocol:
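1D spectra were run on 100 μM RNA in D2O with compound titrated at 0.5–2.0 molar ratios. WaterLOGSY used 300 μM compound alone or with 15 μM RNA in H2O/5% D2O, phased so non-binders give negative NOEs. All spectra at 25 °C.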

Another data set deals with r(CCUG)12–MBNL1 complex. The data set can be described thus: TR-FRET assay measuring disruption of a preformed r. It counts as biochemical. The settings on record: read-out: IC50 for disrupting the r(CCUG)12–MBNL1 complex, in vitro. A digest of the protocol: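 5′-Biotinylated r(CCUG)12 was folded at 60 °C for 5 min in 20 mM HEPES pH 7.5 with KCl and NaCl. It was then brought into assay buffer with 2 mM MgCl2, 2 mM CaCl2, 5 mM DTT, 0.1% BSA and 0.5% Tween-20. MBNL1-His6 was added (final 60 nM protein, 80 nM RNA) for 15 min, then varying compound concentrations for 15 min. Streptavidin-XL665 (40 nM) and anti-His6-Tb (0.44 ng/μL) were added for 30 min at room temperature. The F545/F665 ratio, with excitation at 345 nm, was fitted to a Hill equation.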

The test system of the next data set is IR exon 11 splicing. The data set is classed as cell-based. The following applies: DM2 patient-derived fibroblasts; for rescue of IR exon 11 splicing (percent rescue): 1 μM. The method in brief: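 DM2 patient-derived fibroblasts were treated at ~40% confluency in 6-well plates for 48 h. About 1 μg of total RNA was reverse transcribed. PCR ran 35 cycles (95/58/72 °C), and products were resolved on a 2% agarose gel, stained with ethidium bromide and quantified. Percent rescue = (untreated DM2 exclusion − treated exclusion)/(untreated DM2 exclusion − untreated WT exclusion) × 100.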

The test system of data set [2] is DM2 patient-derived fibroblasts. The data set can be described thus: Cell viability. It counts as cell-based. The following applies: 5 μM, 48 h. The method in brief:
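Cells were treated in 96-well plates for 48 h. CellTiter-Glo reagent was added, plates sat 10 min at room temperature, and luminescence was read. n = 6 replicates in one independent experiment.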

The next data set concerns MAP4K4 exon 22a splicing. The data set is described as follows: MAP4K4 exon 22a splicing. The data set is classed as cell-based. The settings on record: NOVA-dependent splicing event.
Data set [3] relates to r(CCUG)exp–MBNL1 nuclear foci. The data set is classed as cell-based. The following applies: 5 μM, DM2 patient-derived fibroblasts; untreated 7 ± 1.
The test system of a further data set is IR exon 11 inclusion. The data set can be described thus: IR exon 11 inclusion in wild-type fibroblasts. The data set is classed as cell-based. A digest of the protocol:
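Wild-type donor fibroblasts (GM07492) were grown in MEM with 10% FBS and treated at ~40% confluency for 48 h. About 1 μg of total RNA was reverse transcribed. PCR ran 35 cycles (95 °C 30 s, 58 °C 30 s, 72 °C 1 min). Products were separated on a 2% agarose gel, stained with ethidium bromide, and percent exon 11 exclusion was quantified by densitometry.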

The target of data set [4] is base-paired RNA that does not contain internal loops. The data set is described as follows: Microscale thermophoresis. The settings on record: read-out: Kd for base pair control RNA; MST. The data set is classed as binding. A digest of the protocol: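 Cy5-labelled base-paired control RNA, GCG(CCUG)7(GCAG)5CGC, was used at 5 nM in 8 mM Na2HPO4 pH 7.0, 185 mM NaCl and 1 mM EDTA, folded at 60 °C for 5 min. It was mixed with 1:1 serial compound dilutions (0.05% Tween-20 final) and held 30 min at room temperature. MST settings: 80% power, 30 s laser-on. Kd came from a quadratic fit, averaged over two independent experiments.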

The test system of data set [5] is CNBP intron 1. The data set can be described thus: CNBP intron 1 levels in wild-type fibroblasts. The data set is classed as cell-based. The method in brief:
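Wild-type donor fibroblasts (GM07492) were grown in MEM with 10% FBS and Glutagro at 37 °C and 5% CO2. Cells were treated at 40% confluency for 48 h. About 1 μg of total RNA was reverse transcribed and run in SYBR Green qPCR. Relative abundance was normalized to GAPDH.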

Data set [6] relates to CNBP intron 1. The data set is described as follows: CNBP intron 1 abundance by RT-qPCR in DM2 patient-derived fibroblasts. The following applies: doses of 5 and 1 μM. The data set is classed as cell-based. A digest of the protocol: (§1)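 DM2 patient-derived fibroblasts were grown in DMEM/high glucose with 20% FBS at 37 °C and 5% CO2. Cells in 6-well plates were treated in growth medium at 40% confluency for 48 h. About 1 μg of total RNA was reverse transcribed, then run in SYBR Green qPCR. Abundance was normalized to GAPDH across 2 independent experiments.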
In general terms: Quantitative PCR measures a nucleic acid by following its amplification.

Another data set deals with CNBP mature mRNA. The data set is described as follows: CNBP mature mRNA levels by RT-qPCR in DM2 patient-derived fibroblasts. The data set is classed as cell-based. The method in brief: as §1

Like-named read-outs stand apart in the source and are kept apart here.

As for `CN(C)c1ccc(Nc2nc(NCCCO)c3ccccc3n2)cc1` [compound 4], in [1], the “shifts of RNA H6 and H8 proton resonances in 1D NMR” value (from here on “shifts”) was “Significant shifts in resonances”; the “binding to the RNA by waterLOGSY spectra” value was “bound to the RNA”.
`COc1ccc(Nc2nc(NCCCO)c3ccccc3n2)cc1` [compound 3]: in [1], the “shifts” value is “Significant shifts in resonances”; the “binding to the RNA by waterLOGSY spectra” value was “bound to the RNA”.
On the same counts, the results for `CC(=O)Nc1ccc(Nc2nc(NCC3CCCO3)c3ccccc3n2)cc1` (centres unmarked) [compound 5] are “Significant shifts in resonances” and “bound to the RNA”.
A word on the IC50: it is the midpoint of a concentration-inhibition curve. On to `Cc1ccc2nc(Nc3ccc4nc(NCC(C)(C)O)sc4c3)nc(NCCCO)c2c1` [compound 78, 3-((2-((2-((2-hydroxy-2-methylpropyl)amino)benzo[d]thiazol-6-yl)amino)-6-methylquinazolin-4-yl)amino)propan-1-ol], for which, in the data set on r(CCUG)12–MBNL1 complex, the IC50 was < 5 µM. The “rescue of IR exon 11 splicing” value in the data set with IR exon 11 splicing (5 μM, 48 h) is given as “significantly improved IR splicing”. In [2], the “toxicity in DM2 patient-derived fibroblasts” value (“toxicity” for short) was “no toxicity”.
On to `Cc1ccc2nc(Nc3ccc4nc(NCCN5CCOCC5)sc4c3)nc(NCCCO)c2c1` [compound 74, 3-((6-methyl-2-((2-((2-morpholinoethyl)amino)benzo[d]thiazol-6-yl)amino)quinazolin-4-yl)amino)propan-1-ol], for which the IC50 in the data set with r(CCUG)12–MBNL1 complex is < 5 µM.
In the case of `OCCCNc1nc(Nc2ccc3c(c2)OCCO3)nc2ccccc12` [compound 7, 3-((2-((2,3-dihydrobenzo[b][1,4]dioxin-6-yl)amino)quinazolin-4-yl)amino)propan-1-ol], in data set [1], the “shifts” value is “Significant shifts in resonances”; the “binding to the RNA by waterLOGSY spectra” value is “bound to the RNA”. For the same compound, the “rescue of IR exon 11 splicing (percent rescue)” value in the data set on IR exon 11 splicing (48 h) is on record as 12 ± 5%.
With `Cc1ccc2nc(Nc3ccc4c(c3)OCCO4)nc(NCCCO)c2c1` [compound 58, 3-((2-((2,3-dihydrobenzo[b][1,4]dioxin-6-yl)amino)-6-methylquinazolin-4-yl)amino)propan-1-ol], the IC50 in the data set on r(CCUG)12–MBNL1 complex is 12.7 ± 0.2 µM.
As a reminder, the Kd is the free concentration of one partner at which half of the binding sites on the other are occupied at equilibrium, for simple one-to-one binding. With `Cc1ccc2nc(Nc3ccc4nc(C)sc4c3)nc(NCCCO)c2c1` [compound 63, 3-((6-methyl-2-((2-methylbenzo[d]thiazol-6-yl)amino)quinazolin-4-yl)amino)propan-1-ol], in the data set on MAP4K4 exon 22a splicing, the “effect on MAP4K4 exon 22a splicing” value was “did not affect”. Moreover, in data set [3], the “number of r(CCUG)exp–MBNL1 nuclear foci per cell” value stood at 5 ± 0.5. In the data set with IR exon 11 inclusion, the “effect on IR exon 11 inclusion” value is listed as “did not affect”. Moreover, the IC50 in the data set on r(CCUG)12–MBNL1 complex was found to be 2.2 ± 0.5 µM. In the data set on IR exon 11 splicing (48 h), the “rescue of IR exon 11 splicing (percent rescue)” value amounted to 33 ± 5%. In addition, in the data set with IR exon 11 splicing (5 μM, 48 h), the “rescue of IR exon 11 splicing” value is reported as “significantly improved IR splicing”. The Kd in [4] was > 20 µM. The “effects on CNBP intron 1 levels” value with CNBP intron 1 [5] is given as “no effects were observed”. The “abundance of CNBP intron 1” value in the data set on CNBP intron 1 [6] is given as “significantly reduced”. Moreover, the “levels of CNBP mature mRNA” value in the data set with CNBP mature mRNA is on record as “did not affect”. Besides, the “toxicity” value in data set [2] was “no toxicity”.
Take `Cc1ccc2nc(Nc3ccc4nc(NCC(C)C)sc4c3)nc(NCCCO)c2c1` [compound 73, 3-((2-((2-(isobutylamino)benzo[d]thiazol-6-yl)amino)-6-methylquinazolin-4-yl)amino)propan-1-ol]: the 50% inhibitory concentration (IC50) with r(CCUG)12–MBNL1 complex is < 5 µM.
Turning to `Cc1ccc2nc(Nc3ccc4nc(NC5CCN(Cc6ccccc6)CC5)sc4c3)nc(NCCCO)c2c1` [compound 71, 3-((2-((2-((1-benzylpiperidin-4-yl)amino)benzo[d]thiazol-6-yl)amino)-6-methylquinazolin-4-yl)amino)propan-1-ol], the IC50 in the data set on r(CCUG)12–MBNL1 complex is < 5 µM.
On the same count and under the same terms, then `Cc1ccc2nc(Nc3ccc4nc(N5CCN(C)CC5)sc4c3)nc(NCCCO)c2c1` [compound 82, 3-((6-methyl-2-((2-(4-methylpiperazin-1-yl)benzo[d]thiazol-6-yl)amino)quinazolin-4-yl)amino)propan-1-ol], with < 5 µM.
Regarding `Cc1ccc2nc(Nc3ccc4nc(NCCN(C)C)sc4c3)nc(NCCCO)c2c1` [compound 79, 3-((2-((2-((2-(dimethylamino)ethyl)amino)benzo[d]thiazol-6-yl)amino)-6-methylquinazolin-4-yl)amino)propan-1-ol], the IC50 in the data set with r(CCUG)12–MBNL1 complex was < 5 µM. The “rescue of IR exon 11 splicing” value with IR exon 11 splicing (any concentration studied) was “did not significantly rescue splicing”. Also, the “toxicity” value in data set [2] was “no toxicity”.
For `Cc1ccc2nc(Nc3ccc4nc(N5CCOCC5)sc4c3)nc(NCCCO)c2c1` [compound 72, 3-((6-methyl-2-((2-morpholinobenzo[d]thiazol-6-yl)amino)quinazolin-4-yl)amino)propan-1-ol], the IC50 in the data set on r(CCUG)12–MBNL1 complex is < 5 µM.

The record behind these values is paper PMC8883746 (Journal of medicinal chemistry, 2021).
